Assay results reported in ChEMBL document CHEMBL1155080, “Alpha2-adrenoreceptors profile modulation. 4. From antagonist to agonist behavior” (J Med Chem, 2008).
The source made the active and inactive calls. No cut-off for these calls is given here.

Experiments:
[1] = target: T1, Alpha-2A adrenergic receptor (Homo sapiens, UniProt P08913); experiment: Displacement of [3H]RS79948-197 from human recombinant adrenergic alpha2A receptor expressed in CHO cells; assay type: cell-based
T1 sequence (P08913 whole entry): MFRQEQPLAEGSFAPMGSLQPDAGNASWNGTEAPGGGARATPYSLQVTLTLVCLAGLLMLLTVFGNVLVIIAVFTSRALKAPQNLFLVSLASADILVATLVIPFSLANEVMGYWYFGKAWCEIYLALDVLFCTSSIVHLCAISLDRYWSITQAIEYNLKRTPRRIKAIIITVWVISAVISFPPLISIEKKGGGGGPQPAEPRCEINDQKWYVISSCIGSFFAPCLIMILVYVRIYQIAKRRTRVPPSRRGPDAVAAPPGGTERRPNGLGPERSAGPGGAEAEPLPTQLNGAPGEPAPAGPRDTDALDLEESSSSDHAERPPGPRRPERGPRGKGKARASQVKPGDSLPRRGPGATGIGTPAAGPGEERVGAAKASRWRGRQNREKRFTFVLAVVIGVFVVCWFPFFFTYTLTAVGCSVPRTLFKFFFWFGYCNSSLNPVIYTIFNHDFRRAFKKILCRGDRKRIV
In short: (§1)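 Competition binding on membranes from CHO cells stably expressing each human α2 subtype (1-3 pmol/mg receptor). Assay in 50 mM potassium phosphate, pH 7.4, with 5-10 µg protein. Eight competitor dilutions, 30 min at room temperature, then vacuum filtration and scintillation counting. IC50 by one-site nonlinear regression, converted with Cheng-Prusoff; mean ± SEM, 3-6 experiments.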

[2] = target: T2, Alpha-2A adrenergic receptor (Homo sapiens) (UniProt P08913); experiment: (§2) Agonist activity at human recombinant adrenergic alpha2A receptor expressed in CHO cells assessed as stimulation of extracellular acidification; assay type: functional, cell-based
T2 sequence (whole entry): T1 sequence (P08913 whole entry)

[3] = target: T3, Alpha-2B adrenergic receptor (Homo sapiens, UniProt P18089); experiment: Displacement of [3H]RS79948-197 from human recombinant adrenergic alpha2B receptor expressed in CHO cells; assay type: cell-based; in short: as §1
T3 sequence (P18089 whole entry): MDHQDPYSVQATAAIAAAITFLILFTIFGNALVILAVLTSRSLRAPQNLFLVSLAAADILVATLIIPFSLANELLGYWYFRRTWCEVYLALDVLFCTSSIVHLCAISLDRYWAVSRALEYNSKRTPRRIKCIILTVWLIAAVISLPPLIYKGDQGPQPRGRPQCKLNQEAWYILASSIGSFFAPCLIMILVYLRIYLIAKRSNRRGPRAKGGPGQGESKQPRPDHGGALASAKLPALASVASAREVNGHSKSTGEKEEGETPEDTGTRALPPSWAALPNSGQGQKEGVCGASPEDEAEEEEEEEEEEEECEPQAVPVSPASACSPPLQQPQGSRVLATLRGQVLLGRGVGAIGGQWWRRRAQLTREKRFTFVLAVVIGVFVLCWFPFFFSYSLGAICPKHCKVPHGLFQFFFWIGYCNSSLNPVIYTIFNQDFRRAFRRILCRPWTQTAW

[4] = target: T4, Alpha-2B adrenergic receptor (Homo sapiens) (UniProt P18089); experiment: (§3) Agonist activity at human recombinant adrenergic alpha2B receptor expressed in CHO cells; assay type: functional, cell-based
T4 sequence (whole entry): T3 sequence (P18089 whole entry)
In short: (§4)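 Cytosensor microphysiometry. Stable CHO cells were seeded at 3 × 10⁵ cells/cup, grown 24 h at 37 °C/5% CO₂, then perfused with bicarbonate-free DMEM at 100 µL/min. Over 90 s pump cycles, pH was read for 20 s. Response is the peak acidification rate minus the mean of three pre-agonist readings. pEC50 is the concentration giving 50% of maximum; mean ± SEM, 3-6 experiments.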

[5] = target: T5, Alpha-2C adrenergic receptor (Homo sapiens, UniProt P18825); experiment: Displacement of [3H]RS79948-197 from human recombinant adrenergic Alpha-2C receptor expressed in CHO cells; assay type: cell-based; in short: as §1
T5 sequence (P18825 whole entry): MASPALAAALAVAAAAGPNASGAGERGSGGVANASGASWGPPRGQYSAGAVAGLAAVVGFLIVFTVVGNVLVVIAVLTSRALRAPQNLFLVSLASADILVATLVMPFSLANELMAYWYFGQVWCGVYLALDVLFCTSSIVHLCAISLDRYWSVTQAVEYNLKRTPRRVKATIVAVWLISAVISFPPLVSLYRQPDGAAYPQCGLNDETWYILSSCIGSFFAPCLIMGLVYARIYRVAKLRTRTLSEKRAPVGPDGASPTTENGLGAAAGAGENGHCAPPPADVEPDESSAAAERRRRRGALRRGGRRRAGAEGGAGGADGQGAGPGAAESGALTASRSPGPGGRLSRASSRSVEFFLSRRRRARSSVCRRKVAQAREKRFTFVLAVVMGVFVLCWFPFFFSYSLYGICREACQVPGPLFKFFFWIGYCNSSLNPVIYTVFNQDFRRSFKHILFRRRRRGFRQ

[6] = target: T5, Alpha-2C adrenergic receptor; experiment: (§5) Agonist activity at human recombinant adrenergic Alpha-2C receptor expressed in CHO cells assessed as stimulation of extracellular acidification; assay type: functional, cell-based; in short: as §4
[7] = target: T6, Alpha-2C adrenergic receptor (Homo sapiens) (UniProt P18825); experiment: Intrinsic activity at human recombinant adrenergic Alpha-2C receptor expressed in CHO cells assessed as stimulation of extracellular acidification relative to (-)-noradrenaline; assay type: cell-based
T6 sequence (whole entry): T5 sequence (P18825 whole entry)
In short: (§6)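 Acidification rate was measured by Cytosensor microphysiometry in stably transfected CHO cells (3 × 10⁵ cells/cup, bicarbonate-free DMEM perfusion). Each response is the peak rate change minus the pre-agonist baseline. Emax from concentration-response curves is expressed as a fraction of the (-)-noradrenaline maximum, taken as 1; mean ± SEM, 3-6 experiments.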

[8] = target: T6, Alpha-2C adrenergic receptor (Homo sapiens); experiment: as §5; assay type: functional, cell-based; in short: as §4
[9] = target: T1, Alpha-2A adrenergic receptor; experiment: as §2; assay type: functional, cell-based
[10] = target: T2, Alpha-2A adrenergic receptor (Homo sapiens); experiment: Intrinsic activity at human recombinant adrenergic alpha2A receptor expressed in CHO cells assessed as stimulation of extracellular acidification relative to (-)-noradrenaline; assay type: cell-based
In short: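 Microphysiometry (Cytosensor) of extracellular acidification rate in CHO cells stably expressing human α2A. Cells were seeded at 3 × 10⁵ cells/cup and cultured 24 h at 37 °C, then perfused with bicarbonate-free DMEM at 100 µL/min, with agonist diluted into running medium. Response was taken as the maximum after agonist minus the mean of three pre-agonist readings. Emax is expressed as a fraction of (−)-noradrenaline (=1); 3–6 experiments.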

[11] = target: T3, Alpha-2B adrenergic receptor; experiment: as §3; assay type: functional, cell-based; in short: as §4
[12] = target: T4, Alpha-2B adrenergic receptor (Homo sapiens); experiment: Intrinsic activity at human recombinant adrenergic alpha2B receptor expressed in CHO cells relative to (-)-noradrenaline; assay type: cell-based; in short: as §6
[13] = target: T2, Alpha-2A adrenergic receptor (Homo sapiens); experiment: Antagonist activity at human recombinant adrenergic alpha2A receptor expressed in CHO cells; assay type: functional, cell-based
In short: (§7)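 Clonidine-curve shift measured by Cytosensor microphysiometry of extracellular acidification in CHO cells stably expressing the individual human α2 subtype. Cells were seeded at 3 × 10⁵ cells/cup for 24 h at 37 °C/5% CO₂ and perfused with bicarbonate-free DMEM at 100 µL/min. A control clonidine concentration-response curve was run, then antagonist was applied ≥30 min before a repeat curve. Kb = M/(EC50 ratio − 1), reported as pKb; 3–6 experiments.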

[14] = target: T4, Alpha-2B adrenergic receptor (Homo sapiens); experiment: Antagonist activity at human recombinant adrenergic alpha2B receptor expressed in CHO cells; assay type: functional, cell-based; in short: as §7
[15] = target: T6, Alpha-2C adrenergic receptor (Homo sapiens); experiment: Antagonist activity at human recombinant adrenergic Alpha-2C receptor expressed in CHO cells; assay type: functional, cell-based; in short: as §7
[16] = Agonist activity at adrenergic alpha2 receptor in rat vas deferens; assay type: functional, tissue-based
Rattus norvegicus = species: Rattus norvegicus; experiment: Intrinsic activity at adrenergic alpha2 receptor in rat vas deferens relative to clonidine; assay type: tissue-based

Row | SMILES | Ki [1] [nM] | Activity [2] | Ki [3] [nM] | Activity [4] | Ki [5] [nM] | EC50 [6] [nM] | Intrinsic activity [7] | Activity [8] | EC50 [9] [nM] | Intrinsic activity [10] | EC50 [11] [nM] | Intrinsic activity [12] | pKb [13] | pKb [14] | pKb [15] | EC50 [16] [nM] | Intrinsic activity (Rattus norvegicus)
1 | CO/N=C/c1ccccc1OC(C)C1=NCCN1 (stereo unspecified) | 661 | inactive | 1200 | inactive | 3090 | 501 | 0.55 | – | – | – | – | – | – | – | – | – | –
2 | COC(C)(Oc1ccccc1-c1ccccc1)C1=NCCN1 (stereo unspecified) | – | inactive | – | inactive | – | – | – | inactive | – | – | – | – | – | – | – | – | –
3 | c1ccc(-c2ccccc2OC(C2=NCCN2)c2ccccc2)cc1 (stereo unspecified) | 240 | – | 955 | inactive | 204 | 776 | 0.7 | – | 1000 | 0.45 | – | – | – | – | – | – | –
4 | CCO/N=C/c1ccccc1OC(C)C1=NCCN1 (stereo unspecified) | 417 | inactive | 447 | inactive | 339 | 1000 | 0.45 | – | – | – | – | – | – | – | – | – | –
5 | CC(Oc1ccccc1/C=N/O)C1=NCCN1 (stereo unspecified) | 288 | – | 708 | – | 912 | 126 | 0.85 | – | 501 | 0.8 | 3980 | 0.5 | – | – | – | – | –
6 | c1ccc(-c2cccc3c2OC(C2=NCCN2)CO3)cc1 (stereo unspecified) | 240 | inactive | 479 | – | 692 | 3160 | 0.4 | – | – | – | 22400 | 0.45 | – | – | – | – | –
7 | c1ccc2c(c1)OCC(C1=NCCN1)O2 (stereo unspecified) | – | – | – | – | – | – | – | – | – | – | – | – | 7.73 | 7.16 | 7.92 | – | –
8 | c1ccc(OC(C2=NCCN2)c2ccccc2)cc1 (stereo unspecified) | 93.3 | – | 47.9 | – | 64.6 | – | – | – | – | – | – | – | 6.1 | 6.04 | 6.9 | – | –
9 | CC(Oc1ccccc1C1CCCC1)C1=NCCN1 (stereo unspecified) | 50.1 | – | 191 | – | 26.9 | 10 | 0.75 | – | 63.1 | 0.65 | 501 | 0.7 | – | – | – | – | –
10 | c1ccc(-c2ccc3c(c2)OC(C2=NCCN2)CO3)cc1 (stereo unspecified) | 398 | inactive | 1000 | inactive | 1260 | – | – | inactive | – | – | – | – | – | – | – | – | –
11 | CC(Oc1ccccc1/C=N/OCc1ccccc1)C1=NCCN1 (stereo unspecified) | 214 | inactive | 871 | – | 676 | 3550 | 0.5 | – | – | – | 31600 | 0.8 | – | – | – | – | –
12 | c1ccc(-c2cccc3c2OCC(C2=NCCN2)O3)cc1 (stereo unspecified) | 724 | inactive | 1070 | – | 832 | 794 | 0.75 | – | – | – | 12600 | 0.7 | – | – | – | – | –
13 | COC1(C2=NCCN2)COc2c(cccc2-c2ccccc2)O1 (stereo unspecified) | 257 | inactive | – | – | – | – | – | inactive | – | – | 15800 | 0.5 | – | – | – | – | –
14 | CC(Oc1ccccc1-c1ccccc1)C1=NCCN1 (stereo unspecified) [BIPHENYLINE] | – | – | – | – | – | – | 0.8 | – | – | 0.7 | – | 0.5 | – | – | – | 3.02 | 1
15 | CC(Oc1ccccc1)C1=NCCN1 (stereo unspecified) | 26.9 | – | 166 | – | 263 | – | – | – | – | – | – | – | 7.01 | 6.2 | 6.85 | – | –
16 | c1ccc(-c2ccc3c(c2)OCC(C2=NCCN2)O3)cc1 (stereo unspecified) | 282 | inactive | 1660 | inactive | 1580 | – | – | inactive | – | – | – | – | – | – | – | – | –
17 | COC1(C2=NCCN2)COc2cccc(-c3ccccc3)c2O1 (stereo unspecified) | 126 | inactive | 1070 | inactive | 245 | – | – | inactive | – | – | – | – | – | – | – | – | –
18 | C=CCc1ccccc1OC(C)C1=NCCN1 (stereo unspecified) [ALLYPHENYLINE] | – | inactive | 339 | inactive | 85.1 | 50.1 | 0.9 | – | – | – | – | – | 7.4 | – | – | – | –
19 | CC(Oc1ccccc1C1CCCCC1)C1=NCCN1 (stereo unspecified) | 74.1 | – | 191 | – | 77.6 | 20.9 | 0.8 | – | 79.4 | 0.6 | 200 | 0.7 | – | – | – | – | –
